Bioassay records as filed in PubChem.
iPSC survival up: enhancers of human iPSC single-cell survival. actives 0.044% (n = 360,000). AID 602274. survival enhancement, % at 20 µM. hiPSC single-cell survival, ATPlite luminescence; 100% = ROCK inhibitor wells, 0% = DMSO; in the data active means survival enhancement above about 18%;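 further: cells exposed to compounds for 16 hours before the ATP read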
CHOP UPR activ: activators of apoptotic arm of unfolded protein response (CHOP). CHO-CHOP luciferase reporter, UPR activation, luminescence; percent of tunicamycin response over DMSO baseline. activation, % at 10 µM. actives 0.34% (n = 330,000);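 active means at 10 µM dose, activation of 40% or more, normalized to positive control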;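 further: 100% = tunicamycin at 10 µg/mL and 0% = DMSO alone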
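Material: CHO-CHOP cells, stable luciferase reporter of PERK-eIF2a-CHOP signalling; quantity: 500 reporter cells seeded per well; buffer or medium: F12 medium containing 10% fetal bovine serum; compound: one dose, 10 µM in 0.5% DMSO; incubation: 6 h compound treatment, 37 °C; measured by: Steady-Glo luciferase luminescence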
CHOP inh: blocks CHOP induction under ER stress; CHO-K1 CHOP-promoter luciferase, tunicamycin-induced, 15-18 h; inhibition, % at 10 µM; actives 3.8% (n = 220,000); AID 2732;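 active means compounds that reduced the stress-induced luciferase reporter signal by more than about 70% of percent inhibition, limit read from the data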;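 further: 0% = tunicamycin plus vehicle and 100% = wells without tunicamycin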
XBP1 UPR activ: activators of adaptive arm of unfolded protein response (XBP1); CHO-XBP1 luciferase reporter, IRE1-XBP1 UPR activation, luminescence; percent of tunicamycin response, DMSO as zero; activation, % at 20 µM; actives 0.33% (n = 330,000); AID 463104;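 active means versus positive control, 20 µM dose yields 30% or more activation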;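 further: 100% = tunicamycin at 10 µg/mL and 0% = DMSO only wells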
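Assay system: CHO-XBP1 luciferase reporter cells; Schedule: 6 h treatment, 37 °C; Detection: glow luminescence from Steady-Glo reagent; Benchmarks: high control tunicamycin 10 µg/mL final, low control DMSO vehicle only.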
H9c2 protect: modulators protecting cardiomyocytes from myocardial damage; H9c2 cardiomyocytes, H2O2 injury protection, ATPLite, 2 h; actives 0.63% (n = 360,000); AID 588492; protection from H2O2 cell death, % at 20 µM;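 active means compounds giving at least 50% protection of heart cells from peroxide-induced death in the single-dose screen, raw or plate-pattern-corrected value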;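 further: 0% = DMSO wells with peroxide and 100% = DMSO wells without peroxide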
CHOP inh conf: confirmation of CHOP induction inhibitors | inhibition, % at 10 µM | actives 45% (n = 2,100) | CHO-CHOP promoter luciferase reporter, tunicamycin-induced, luminescence | shares compounds with CHOP inh;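 active means mean of three repeat readings of reporter signal inhibition above a set limit, cut at about 70% in these data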;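 further: 0% = tunicamycin plus vehicle and 100% = wells lacking tunicamycin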
Active calls of the source: *; · = no result given. This excerpt belongs to a sample that is enriched for hits.

SMILES	iPSC survival up	CHOP UPR activ	CHOP inh	XBP1 UPR activ	H9c2 protect	CHOP inh conf
COc1ccc(N2CCN(CC(=O)Nc3ccc(C)cc3Br)CC2)cc1	0	·	·	·	0	·
O=C(O)CCC(=O)N1CCCC1C(=O)O (stereo not given)	·	·	-19	·	·	·
O=C(Nc1ccc(Cl)cc1)Nc1ccc2c(c1)OCO2	0	7	·	2	-8	·
O=C(Nc1nnc(-c2ccc(Cl)cc2)o1)c1nc2ccccc2s1	1	0	104*	0	6	-7
O=C(NCc1nc(-c2ccc(C(F)(F)F)cc2)no1)Nc1ccc(OC(F)(F)F)cc1	-1	1	100*	-7	-17	106*
COc1ccc(NCC(O)COc2ccc(C(C)(C)C)cc2)cc1 (stereo not given)	0	-1	104*	5	-16	57
O=C(CCC(=O)Nc1ccc(F)cc1)N/N=C/c1cc([N+](=O)[O-])ccc1O	0	0	31	-3	49	·
CCOc1cc(/C=N/NC(=O)COc2cccc(C)c2)ccc1OC(=O)c1cccs1	0	4	106*	8	3	94*
COc1ccc(CNC(=O)CCC(=O)N2CCN(S(=O)(=O)c3cc([N+](=O)[O-])ccc3C)CC2)cc1	0	2	·	-3	3	·
C=CC(=O)Nc1cccc(CN2C(=O)N(c3cc(OC)cc(OC)c3)Cc3cnc(NCCCCN(CC)CC)nc32)c1	-6	·	·	·	1	·
CC(C)(C)OC(=O)N[C@@H](Cc1ccccc1)c1nnc(SCC(=O)O)o1	1	-2	20	0	-3	·
COc1ccc2c(-c3cc4ccc(OCc5ccc(F)cc5)cc4oc3=O)cc(=O)oc2c1	0	·	103*	·	16	51
COC(=O)C(C#N)(CCC(=O)c1ccccc1)CCC(=O)c1ccccc1	0	·	·	·	3	·
CCc1ccc(OCC(=O)NNC(=O)CSc2ncnc3sc(C)c(C)c23)cc1	0	1	101*	3	-5	13
Cc1cc(NC(=O)CSc2nc3cc4c(cc3c(=O)n2CCc2ccccc2)OCO4)no1	-2	4	99*	4	-4	101*
CCN(CC)c1ccc2c(C)c(Cl)c(=O)oc2c1	0	3	18	1	-17	·
Cc1cc(/C=N/n2cnnc2)c(C)n1-c1ccc(OCc2ccccc2F)cc1	1	4	111*	0	-14	103*
CC(C)c1ccc(NC(=O)CSc2nc(-c3ccccc3F)nc3nc[nH]c23)cc1	1	0	100*	6	-11	94*
CC1CN(S(=O)(=O)c2cccc(C(=O)OC/C(O)=C(\C#N)c3nc4ccccc4[nH]3)c2)CC(C)O1 (stereo not given)	-1	1	106*	-1	-2	29
O=C(Nc1ccc(C(=O)O)cc1)/C(=C\c1ccc2c(c1)OCO2)NC(=O)c1ccccc1Cl	5	·	·	·	2	·
O=C(Nc1ccc2c(c1)OCO2)Nc1ccc2c(c1)OCO2	-4	5	19	4	-13	·
CCN(CC)c1ccc2c(c1)oc(=O)c1c(Cl)cc(=O)oc12	-4	24	108*	-7	-5	26
COc1cc(/C=N/NC(=O)c2ccncc2)ccc1OC(C)=O	0	-1	·	-3	-3	·
Clc1ccc(Sc2oc(/C=N/n3cnnc3)cc2Br)cc1	-1	-1	69	-2	-1	·
COC(=O)c1cn(Nc2ncc(C(F)(F)F)cc2Cl)c(=O)c2ccccc12	4	-1	99*	0	-28	10
CCCn1c(CN(C)Cc2ccccc2)nc2c1c(=O)n(C)c(=O)n2C	-2	0	25	1	-8	·
C=C(C)COc1ccc(-c2n[nH]c(C)c2-c2ccc(OC)cc2)c(O)c1	-4	-1	107*	-5	-31	29
Cc1ccc(-c2cc(-c3ccc(C)o3)nc(N)c2C#N)cc1	-1	-2	101*	-7	6	10
CCOC(=O)c1ccc(NC(=O)COC)cc1	2	2	41	-1	-2	·
